Test results taken from ChEMBL document CHEMBL1140035, “4"-Benzoylureido-TSAO derivatives as potent and selective non-nucleoside HCMV inhibitors. Structure-activity relationship and mechanism of antiviral action” (J Med Chem, 2008).
pEC50: −log10 of the molar value. Converted amounts (≈) assume the structure as drawn. The source made the active and inactive calls. The calls are words filed in the database; no cut-off is given here.

Key:
Human betaherpesvirus 5 [1] = assay: Antiviral activity against HCMV Davis in HEL cells assessed as reduction of virus-induced cytopathogenicity after 7 days; format: functional, organism-based; settings: Human betaherpesvirus 5, Davis, 168 h
Method in brief: (§1)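 Confluent HEL fibroblasts were infected with strain AD-169 or Davis at 100 PFU/well. After 2 h, residual virus was removed and medium with serial compound concentrations was added, in duplicate. Plates were held 7 days at 37 °C, fixed with ethanol, and scored microscopically for virus-induced cytopathicity. EC50 is the concentration reducing cytopathicity by 50%.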

Human betaherpesvirus 5 [2] = assay: Antiviral activity against HCMV AD169 in HEL cells assessed as reduction of virus-induced cytopathogenicity after 7 days; format: functional, organism-based; settings: Human betaherpesvirus 5, AD169, HEL, 168 h; method in brief: as §1
[3] = Cytotoxicity against HEL cells assessed as alteration in cell morphology after 3 days; format: cell-based; settings: human
Method in brief: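 Minimum cytotoxic concentration: the lowest compound concentration causing a microscopically detectable alteration of HEL cell morphology.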

Human betaherpesvirus 5 [4] = assay: Antiviral activity against HCMV in HEL cells assessed as reduction of virus-induced cytopathogenicity administered at 56 hrs post infection; format: functional, organism-based
Method in brief: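 Time-of-addition: confluent HEL cultures were infected with about 100 PFU/well of HCMV Davis. Compound dilutions were added at 0 h or at later time points post infection, with one plate set per time point. Seven days after infection, plates were ethanol-fixed and Giemsa-stained. Antiviral effect was scored microscopically and EC50 calculated.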

Murid betaherpesvirus 1 = assay: Antiviral activity against MCMV in mouse C127I cells assessed as reduction of virus-induced cytopathogenicity after 7 days; format: functional, organism-based; settings: Murid betaherpesvirus 1, C127I, 168 h
Method in brief: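 MCMV Smith strain on confluent C127I cells, run as the HCMV assay: 100 PFU/well for 2 h, inoculum removed, then serial compound concentrations in duplicate for 7 days at 37 °C. Cytopathicity was scored microscopically after ethanol fixation. EC50 is the concentration reducing virus-induced cytopathicity by 50%.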

Human alphaherpesvirus 3 [5] = assay: Antiviral activity against wild-type VZV in HEL cells after 5 days by plaque reduction assay; format: functional, organism-based; settings: Human alphaherpesvirus 3, HEL, 120 h
Method in brief: (§2)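 Plaque reduction on confluent HEL monolayers infected with 20 PFU/well of cell-associated VZV. After 2 h, inoculum was replaced by compound dilutions in duplicate, with infected-untreated controls. After 5 days, cells were fixed and Giemsa-stained and plaques counted. EC50 is the concentration reducing plaque formation by 50% versus untreated control.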

Human betaherpesvirus 5 [6] = assay: Antiviral activity against ganciclovir-resistant HCMV with DNA polymerase mutant in HEL cells assessed as reduction of virus-induced cytopathogenicity; format: functional, organism-based; settings: Human betaherpesvirus 5, HEL
Method in brief: (§3)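 Resistant mutants raised in vitro by serial passage of HCMV AD-169 under rising drug concentrations. Confluent HEL fibroblasts infected at 100 PFU/well for 2 h, then the inoculum was removed. Cells were kept with serial compound concentrations in duplicate for 7 days at 37 °C. After ethanol fixation, cytopathicity was scored microscopically. EC50 is the concentration halving virus-induced cytopathicity.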

Human betaherpesvirus 5 [7] = assay: Antiviral activity against (S)-3-hydroxy-2-phosphonomethoxypropyl cytosine-resistant HCMV with DNA polymerase mutant in HEL cells assessed as reduction of virus-induced cytopathogenicity; format: functional, organism-based; settings: Human betaherpesvirus 5, HEL; method in brief: as §3
Human betaherpesvirus 5 [8] = assay: Antiviral activity against (S)-3-hydroxy-2-phosphonomethoxypropyl adenine-resistant HCMV with DNA polymerase mutant in HEL cells assessed as reduction of virus-induced cytopathogenicity; format: functional, organism-based; settings: Human betaherpesvirus 5, HEL; method in brief: as §3
Human betaherpesvirus 5 [9] = assay: Antiviral activity against foscarnet-resistant HCMV with DNA polymerase mutant in HEL cells assessed as reduction of virus-induced cytopathogenicity; format: functional, organism-based; settings: Human betaherpesvirus 5, HEL; method in brief: as §3
Human betaherpesvirus 5 [10] = assay: Antiviral activity against acyclovir-resistant HCMV with DNA polymerase mutant in HEL cells assessed as reduction of virus-induced cytopathogenicity; format: functional, organism-based; settings: Human betaherpesvirus 5, HEL; method in brief: as §3
Human betaherpesvirus 5 [11] = assay: Antiviral activity against HCMV 6 with […] mutation in HEL cells assessed as reduction of virus-induced cytopathogenicity; format: functional, organism-based; settings: Human betaherpesvirus 5, HEL
Method in brief: (§4)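 Drug-resistant HCMV clinical isolates from immunocompromised patients, carrying UL97 and/or DNA polymerase mutations. Confluent HEL fibroblasts infected at 100 PFU/well for 2 h, then residual virus was removed. Medium with serial compound concentrations added in duplicate for 7 days at 37 °C. After ethanol fixation, cytopathicity was scored microscopically. EC50 is the concentration reducing cytopathicity by 50%.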

Human betaherpesvirus 5 [12] = assay: Antiviral activity against HCMV 521 with […] and DNA polymerase mutation in HEL cells assessed as reduction of virus-induced cytopathogenicity; format: functional, organism-based; settings: Human betaherpesvirus 5, HEL; method in brief: as §4
Human betaherpesvirus 5 [13] = assay: Antiviral activity against HCMV 530 with […] and DNA polymerase mutation in HEL cells assessed as reduction of virus-induced cytopathogenicity; format: functional, organism-based; settings: Human betaherpesvirus 5, HEL; method in brief: as §4
Human alphaherpesvirus 1 = assay: Antiviral activity against HSV1; format: functional, organism-based
[14] = Cytotoxicity against HEL cells assessed as reduction in cell growth after 3 days; format: cell-based; settings: human
Method in brief: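 HEL cells were seeded at 5 × 10³ cells/well and allowed to proliferate for 24 h. Compound-containing medium was then added at several concentrations for 3 days at 37 °C. Cells were counted with a Coulter counter. CC50, the concentration reducing cell growth by 50% versus untreated controls, was read from plots of cell number (% of control) against concentration.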

Human alphaherpesvirus 2 = assay: Antiviral activity against HSV2; format: functional, organism-based
Human alphaherpesvirus 3 [15] = assay: Antiviral activity against thymidine-kinase deficient VZV in HEL cells after 5 days by plaque reduction assay; format: functional, organism-based; settings: Human alphaherpesvirus 3, HEL, 120 h; method in brief: as §2
Vaccinia virus = assay: Antiviral activity against vaccinia virus; format: functional, organism-based; settings: Orthopoxvirus vaccinia
Human betaherpesvirus 5 [16] = assay: Inhibition of immediate early antigen expression in HCMV Davis in HEL cells at 48 hrs post infection by flow cytometry; format: functional, organism-based
Method in brief: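 HEL cells were infected with HCMV Davis, with compound dilutions added at infection and incubation at 37 °C. Cells were acetone-fixed at 4 °C, resuspended in PBS with 5% gelatin, and stained at 37 °C with a mAb against IE proteins 1 and 2. A fluorescein-labelled rabbit anti-mouse IgG was applied for 30 min, cells were fixed in 0.5% formaldehyde and analysed by flow cytometry. Background fluorescence of uninfected cells was subtracted.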

[17] = target: T1, DNA polymerase (Human herpesvirus 5) (UniProt A6BMM6); assay: Inhibition of HCMV UL54-encoded DNA polymerase at 5 to 7.5 uM after 60 mins; settings: Human betaherpesvirus 5
T1 sequence (whole entry): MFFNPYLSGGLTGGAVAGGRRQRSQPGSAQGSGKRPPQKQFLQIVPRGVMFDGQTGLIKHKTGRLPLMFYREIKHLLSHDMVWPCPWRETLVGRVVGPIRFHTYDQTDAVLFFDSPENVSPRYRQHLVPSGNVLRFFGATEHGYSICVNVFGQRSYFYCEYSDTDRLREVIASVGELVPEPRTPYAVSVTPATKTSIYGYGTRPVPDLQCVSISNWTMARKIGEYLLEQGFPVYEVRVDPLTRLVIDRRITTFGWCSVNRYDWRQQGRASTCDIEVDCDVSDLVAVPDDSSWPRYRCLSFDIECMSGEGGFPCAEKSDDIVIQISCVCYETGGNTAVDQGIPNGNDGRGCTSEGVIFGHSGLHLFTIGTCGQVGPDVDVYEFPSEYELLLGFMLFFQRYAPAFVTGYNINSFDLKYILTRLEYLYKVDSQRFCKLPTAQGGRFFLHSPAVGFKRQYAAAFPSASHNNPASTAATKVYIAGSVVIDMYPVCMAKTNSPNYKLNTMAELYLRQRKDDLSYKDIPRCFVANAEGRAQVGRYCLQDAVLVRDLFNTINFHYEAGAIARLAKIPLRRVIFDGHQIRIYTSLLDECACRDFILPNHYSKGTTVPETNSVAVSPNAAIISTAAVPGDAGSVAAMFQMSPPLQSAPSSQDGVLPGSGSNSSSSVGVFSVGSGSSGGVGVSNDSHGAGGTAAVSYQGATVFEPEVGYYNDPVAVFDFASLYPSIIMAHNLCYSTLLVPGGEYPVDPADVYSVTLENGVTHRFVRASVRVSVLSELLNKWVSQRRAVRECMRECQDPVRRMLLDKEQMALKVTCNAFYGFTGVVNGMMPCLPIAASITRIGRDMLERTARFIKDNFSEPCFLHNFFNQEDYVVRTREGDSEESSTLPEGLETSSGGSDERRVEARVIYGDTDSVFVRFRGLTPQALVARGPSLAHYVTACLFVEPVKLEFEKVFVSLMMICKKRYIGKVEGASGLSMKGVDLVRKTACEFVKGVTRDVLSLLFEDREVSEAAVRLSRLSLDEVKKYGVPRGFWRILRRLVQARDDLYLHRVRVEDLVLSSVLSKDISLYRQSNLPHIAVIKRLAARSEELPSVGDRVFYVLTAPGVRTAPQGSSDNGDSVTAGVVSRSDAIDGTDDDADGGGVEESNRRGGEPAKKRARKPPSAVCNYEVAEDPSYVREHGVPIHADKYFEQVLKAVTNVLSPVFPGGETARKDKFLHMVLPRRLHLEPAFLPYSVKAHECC

Cc1cn([C@@H]2O[C@H](CO[Si](C)(C)C(C)(C)C(C)C)[C@@]3(OS(=O)(=O)C=C3NC(=O)NC(=O)c3ccccc3)[C@H]2O[Si](C)(C)C(C)(C)C(C)C)c(=O)n(C)c1=O
pEC50 (Human betaherpesvirus 5 [1]): 5.82 | pEC50 (Human betaherpesvirus 5 [2]): 5.92 | MCC at 72 h [3]: ≥ 100 µM | Activity (Human betaherpesvirus 5 [4]): inactive | pEC50 (Murid betaherpesvirus 1): 6.27 | pEC50 (Human alphaherpesvirus 3 [5]): 4.96 | EC50 (Human betaherpesvirus 5 [6]): 3.3 µg/mL (≈ 4.09 µM) | EC50 (Human betaherpesvirus 5 [7]): 2.6 µg/mL (≈ 3.22 µM) | EC50 (Human betaherpesvirus 5 [8]): 5.6 µg/mL (≈ 6.94 µM) | EC50 (Human betaherpesvirus 5 [9]): 2.7 µg/mL (≈ 3.35 µM) | EC50 (Human betaherpesvirus 5 [10]): 2.7 µg/mL (≈ 3.35 µM) | EC50 (Human betaherpesvirus 5 [11]): 5.5 µg/mL (≈ 6.81 µM) | EC50 (Human betaherpesvirus 5 [12]): 2.9 µg/mL (≈ 3.59 µM) | EC50 (Human betaherpesvirus 5 [13]): 5.7 µg/mL (≈ 7.06 µM) | Activity (Human alphaherpesvirus 1): inactive | CC50 at 72 h [14]: > 50000 nM | Activity (Human alphaherpesvirus 2): inactive | pEC50 (Human alphaherpesvirus 3 [15]): 4.96 | Activity (Vaccinia virus): inactive

Cc1cn([C@@H]2O[C@H](CO[Si](C)(C)C(C)(C)C(C)C)[C@@]3(OS(=O)(=O)C=C3NC(=O)NC(=O)c3ccccc3)[C@H]2O[Si](C)(C)C(C)(C)C)c(=O)n(C)c1=O
pEC50 (Human betaherpesvirus 5 [1]): 5.85 | pEC50 (Human betaherpesvirus 5 [2]): 5.96 | MCC at 72 h [3]: ≥ 100 µM | Activity (Human betaherpesvirus 5 [16]): inactive | Activity (Human betaherpesvirus 5 [4]): inactive | pEC50 (Murid betaherpesvirus 1): 6.18 | pEC50 (Human alphaherpesvirus 3 [5]): 4.96 | EC50 (Human betaherpesvirus 5 [6]): 0.9 µg/mL (≈ 1.16 µM) | EC50 (Human betaherpesvirus 5 [7]): 1 µg/mL (≈ 1.28 µM) | EC50 (Human betaherpesvirus 5 [8]): 3.1 µg/mL (≈ 3.98 µM) | EC50 (Human betaherpesvirus 5 [9]): 0.78 µg/mL (≈ 1 µM) | EC50 (Human betaherpesvirus 5 [10]): 1.1 µg/mL (≈ 1.41 µM) | EC50 (Human betaherpesvirus 5 [11]): 0.86 µg/mL (≈ 1.1 µM) | EC50 (Human betaherpesvirus 5 [12]): 0.67 µg/mL (≈ 0.86 µM) | EC50 (Human betaherpesvirus 5 [13]): 1.3 µg/mL (≈ 1.67 µM) | Activity (Human alphaherpesvirus 1): inactive | CC50 at 72 h [14]: > 50000 nM | Activity (Human alphaherpesvirus 2): inactive | pEC50 (Human alphaherpesvirus 3 [15]): 4.96 | Activity (Vaccinia virus): inactive

O=C(O)P(=O)(O)O [FOSCARNET]
Activity [17]: Active | EC50 (Human betaherpesvirus 5 [6]): 17 µg/mL (≈ 135 µM) | EC50 (Human betaherpesvirus 5 [7]): 14 µg/mL (≈ 111 µM) | EC50 (Human betaherpesvirus 5 [8]): 35 µg/mL (≈ 278 µM) | EC50 (Human betaherpesvirus 5 [9]): 135 µg/mL (≈ 1070 µM) | EC50 (Human betaherpesvirus 5 [10]): 37 µg/mL (≈ 294 µM) | EC50 (Human betaherpesvirus 5 [11]): 34 µg/mL (≈ 270 µM) | EC50 (Human betaherpesvirus 5 [12]): 29 µg/mL (≈ 230 µM) | EC50 (Human betaherpesvirus 5 [13]): 31 µg/mL (≈ 246 µM)
